Results taken from ChEMBL document CHEMBL4402582, “Garcinoic Acid Is a Natural and Selective Agonist of Pregnane X Receptor” (J Med Chem, 2020).

What was measured:
Format in all cases: cell-based
[1] = target: T1, Nuclear receptor subfamily 1 group I member 2 (Homo sapiens, UniProt O75469); experiment: Agonist activity at PXR in human HepG2 cells assessed as increase in PXR protein expression at 1 to 25 uM incubated for 24 hrs by immunoblot analysis; settings: hepg2, 24 h
T1 sequence (O75469 whole entry): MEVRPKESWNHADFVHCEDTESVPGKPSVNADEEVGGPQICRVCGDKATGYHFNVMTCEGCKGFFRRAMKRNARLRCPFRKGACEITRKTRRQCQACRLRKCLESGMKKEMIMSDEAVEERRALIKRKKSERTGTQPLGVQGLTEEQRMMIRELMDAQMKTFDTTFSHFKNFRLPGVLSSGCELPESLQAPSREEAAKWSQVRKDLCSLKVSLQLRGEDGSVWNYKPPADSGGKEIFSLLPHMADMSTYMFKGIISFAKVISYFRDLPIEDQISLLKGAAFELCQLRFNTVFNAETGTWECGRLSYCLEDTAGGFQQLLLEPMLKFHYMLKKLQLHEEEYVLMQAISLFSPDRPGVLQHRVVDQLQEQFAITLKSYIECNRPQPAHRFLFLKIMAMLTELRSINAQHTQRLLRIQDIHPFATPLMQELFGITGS
Procedure, shortened: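 HepG2 cells, passages 2–10, treated 24 h with 1 and 25 μM. Lysates sonicated on ice; 20 μg protein run on 10–12% SDS-PAGE and immunoblotted with anti-PXR or anti-CYP3A4. Bands normalized to housekeeping protein and expressed relative to control (=1).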

[2] = target: T1, Nuclear receptor subfamily 1 group I member 2; experiment: Agonist activity at PXR in human HepaRG cells assessed as increase in PXR protein expression at 1 to 25 uM incubated for 24 hrs by immunoblot analysis
[3] = target: T1, Nuclear receptor subfamily 1 group I member 2; experiment: Agonist activity at PXR in human HepG2 cells assessed as stimulation of CYP450-mediated alpha-tocopherol metabolites efflux at 25 uM; settings: hepg2, 25 µM

## C/C(=C\CC/C(C)=C/CC[C@]1(C)CCc2cc(O)cc(C)c2O1)CC/C=C(\C)C(=O)O
[1]
  Activity: Dose-dependent effect
[2]
  Activity: Active
[3]
  Activity: Active
